Experimental data: ChEMBL document CHEMBL3352791, “Thioaryl naphthylmethanone oxime ether analogs as novel anticancer agents” (J Med Chem, 2014)
Active and inactive are the calls of the source. The rule behind the calls is not given here.

Experiments:
[1] = target: Platelet-derived growth factor receptor alpha (Homo sapiens) (UniProt P16234); test: Inhibition of PDGFRalpha (unknown origin) at 10 uM
Summary of the method: (§1)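 Cell-free kinase profiling was run as a standard 33P-ATP-based in vitro kinase assay.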

[2] = tested on: Mast/stem cell growth factor receptor Kit (Homo sapiens), P10721 [D816H]; test: Inhibition of cKit D816H mutant (unknown origin) at 10 uM; summary of the method: as §1
Mast/stem cell growth factor receptor Kit (Homo sapiens), P10721 [D816H], sequence (P10721 whole entry D816H): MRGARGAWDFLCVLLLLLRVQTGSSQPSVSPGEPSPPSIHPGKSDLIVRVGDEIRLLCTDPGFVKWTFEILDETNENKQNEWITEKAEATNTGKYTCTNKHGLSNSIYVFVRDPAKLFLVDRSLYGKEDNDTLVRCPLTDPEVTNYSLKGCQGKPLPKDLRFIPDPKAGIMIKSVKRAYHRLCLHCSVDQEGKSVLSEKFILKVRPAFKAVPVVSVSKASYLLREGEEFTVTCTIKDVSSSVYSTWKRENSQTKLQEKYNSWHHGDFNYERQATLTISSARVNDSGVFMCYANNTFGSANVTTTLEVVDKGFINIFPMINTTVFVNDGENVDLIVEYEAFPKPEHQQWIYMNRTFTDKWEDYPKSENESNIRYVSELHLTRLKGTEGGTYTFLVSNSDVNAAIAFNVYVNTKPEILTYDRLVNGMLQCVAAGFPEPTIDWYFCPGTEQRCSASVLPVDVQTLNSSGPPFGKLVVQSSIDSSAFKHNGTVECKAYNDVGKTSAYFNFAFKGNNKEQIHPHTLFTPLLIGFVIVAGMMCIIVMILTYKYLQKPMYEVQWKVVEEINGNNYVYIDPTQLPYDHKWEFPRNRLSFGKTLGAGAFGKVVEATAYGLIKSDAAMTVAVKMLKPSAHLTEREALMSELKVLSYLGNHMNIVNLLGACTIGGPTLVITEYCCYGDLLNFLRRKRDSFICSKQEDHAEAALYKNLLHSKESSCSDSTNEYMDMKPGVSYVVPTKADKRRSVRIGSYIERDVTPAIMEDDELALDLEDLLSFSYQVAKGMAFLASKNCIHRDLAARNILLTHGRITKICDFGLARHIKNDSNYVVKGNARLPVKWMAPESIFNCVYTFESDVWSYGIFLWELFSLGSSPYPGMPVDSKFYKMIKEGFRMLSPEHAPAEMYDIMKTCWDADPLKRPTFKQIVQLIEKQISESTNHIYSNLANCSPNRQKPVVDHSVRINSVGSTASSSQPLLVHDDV

[3] = target: Receptor-type tyrosine-protein kinase FLT3 (Homo sapiens) (UniProt P36888); test: Inhibition of Flt3 (unknown origin) at 10 uM
Receptor-type tyrosine-protein kinase FLT3 (Homo sapiens), sequence (P36888 whole entry): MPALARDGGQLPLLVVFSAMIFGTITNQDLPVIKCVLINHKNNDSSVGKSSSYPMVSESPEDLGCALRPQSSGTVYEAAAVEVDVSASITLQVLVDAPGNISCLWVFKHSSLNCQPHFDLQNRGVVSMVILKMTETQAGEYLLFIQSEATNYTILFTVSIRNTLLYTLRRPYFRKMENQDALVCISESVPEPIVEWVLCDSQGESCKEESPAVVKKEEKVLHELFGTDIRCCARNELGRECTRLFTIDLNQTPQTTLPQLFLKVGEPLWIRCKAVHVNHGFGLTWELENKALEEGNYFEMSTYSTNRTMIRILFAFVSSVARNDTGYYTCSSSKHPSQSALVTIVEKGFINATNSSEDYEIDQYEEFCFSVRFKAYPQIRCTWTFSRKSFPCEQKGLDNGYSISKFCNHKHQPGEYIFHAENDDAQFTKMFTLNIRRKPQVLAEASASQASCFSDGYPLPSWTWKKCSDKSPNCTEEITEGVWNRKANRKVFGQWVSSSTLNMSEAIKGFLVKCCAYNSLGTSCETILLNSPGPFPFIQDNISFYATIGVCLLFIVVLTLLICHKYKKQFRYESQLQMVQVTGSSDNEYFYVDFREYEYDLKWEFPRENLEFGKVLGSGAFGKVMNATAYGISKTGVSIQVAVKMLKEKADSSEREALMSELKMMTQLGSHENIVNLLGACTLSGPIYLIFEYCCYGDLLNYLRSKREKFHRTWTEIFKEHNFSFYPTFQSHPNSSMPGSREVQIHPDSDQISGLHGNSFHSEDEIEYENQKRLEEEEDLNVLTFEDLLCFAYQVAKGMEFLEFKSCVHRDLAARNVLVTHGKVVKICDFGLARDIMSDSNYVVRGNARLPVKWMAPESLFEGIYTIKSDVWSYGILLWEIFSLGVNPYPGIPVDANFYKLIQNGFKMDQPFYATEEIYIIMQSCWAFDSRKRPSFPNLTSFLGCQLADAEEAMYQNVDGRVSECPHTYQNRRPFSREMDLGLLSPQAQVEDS

[4] = target: Dual specificity calcium/calmodulin-dependent 3',5'-cyclic nucleotide phosphodiesterase 1A (Homo sapiens) (UniProt P54750); test: Inhibition of PDE1A3 (unknown origin) activity at 1 to 10 uM
Dual specificity calcium/calmodulin-dependent 3',5'-cyclic nucleotide phosphodiesterase 1A (Homo sapiens), sequence (P54750 whole entry, canonical isoform): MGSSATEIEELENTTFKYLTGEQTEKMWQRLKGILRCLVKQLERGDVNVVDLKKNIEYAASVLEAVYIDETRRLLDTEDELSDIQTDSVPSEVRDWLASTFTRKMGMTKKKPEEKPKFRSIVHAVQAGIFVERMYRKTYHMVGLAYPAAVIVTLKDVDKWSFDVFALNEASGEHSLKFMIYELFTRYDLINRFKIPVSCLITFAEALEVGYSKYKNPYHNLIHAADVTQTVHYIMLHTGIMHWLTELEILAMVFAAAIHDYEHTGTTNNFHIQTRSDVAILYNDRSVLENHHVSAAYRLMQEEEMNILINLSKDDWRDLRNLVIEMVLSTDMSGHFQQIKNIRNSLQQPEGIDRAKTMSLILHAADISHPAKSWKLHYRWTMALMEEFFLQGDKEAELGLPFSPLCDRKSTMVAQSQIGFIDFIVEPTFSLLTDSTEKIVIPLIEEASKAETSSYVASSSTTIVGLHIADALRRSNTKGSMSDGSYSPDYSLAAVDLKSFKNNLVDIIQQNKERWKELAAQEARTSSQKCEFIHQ
Summary of the method: (§2)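 Recombinant PDE isoform activity was read by fluorescence polarization. A binding reagent complexes with the nucleotide monophosphate that the phosphodiesterase generates from cAMP/cGMP, and this raises the polarization of the labelled substrate. Reference standards were PDE1A3 10µM IBMX, PDE2A3 1nM BAY 60-7550, PDE3CAT 1µM cilostazol, PDE4CAT rolipram, PDE5CAT 0.1µM sildenafil, PDE7A […], PDE8A1 10µM BRL-50481, PDE9A1 1µM SB 36216 and PDE11A1 dipyridamole.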

[5] = target: Phosphodiesterase 3 (Homo sapiens) (UniProt Q14432+Q13370); test: Inhibition of PDE3 CAT (unknown origin) activity at 1 to 10 uM; format: protein assay; summary of the method: as §2
[6] = target: High affinity 3',5'-cyclic-AMP phosphodiesterase 7A (Homo sapiens) (UniProt Q13946); test: Inhibition of PDE7A (unknown origin) activity at 1 to 10 uM; summary of the method: as §2
High affinity 3',5'-cyclic-AMP phosphodiesterase 7A (Homo sapiens), sequence (Q13946 whole entry): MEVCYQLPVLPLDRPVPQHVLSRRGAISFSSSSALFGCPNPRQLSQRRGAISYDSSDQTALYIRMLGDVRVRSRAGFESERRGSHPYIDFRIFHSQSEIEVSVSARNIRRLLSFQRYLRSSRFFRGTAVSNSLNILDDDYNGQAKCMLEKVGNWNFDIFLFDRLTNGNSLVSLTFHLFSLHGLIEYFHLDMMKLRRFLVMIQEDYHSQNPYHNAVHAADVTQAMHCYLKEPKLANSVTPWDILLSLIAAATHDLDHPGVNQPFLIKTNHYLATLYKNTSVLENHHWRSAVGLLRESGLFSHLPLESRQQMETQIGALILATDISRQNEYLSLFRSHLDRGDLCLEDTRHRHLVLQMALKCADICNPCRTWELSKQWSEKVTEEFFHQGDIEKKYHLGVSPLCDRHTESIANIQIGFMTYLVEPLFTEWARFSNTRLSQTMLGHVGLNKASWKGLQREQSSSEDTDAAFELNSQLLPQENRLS

MDA-MB-231 [7] = test: Antiproliferative activity against human […] cells at 2.5 to 7.5 uM by annexin V-FITC/propidium iodide staining-based flow cytometric analysis; format: functional, cell-based
MCF7 [8] = test: Cytotoxicity against human […] cells assessed as cell viability at 5 uM by MTT assay in presence of z-LEHD-FMK caspase-9 inhibitor; format: functional, cell-based
Summary of the method: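 Cells seeded 1×10^4/well in DMEM with 10% FBS, adhered overnight, serum-starved 4 h; pre-incubated 2 h with Z-IETD-FMK or Z-LEHD-FMK (10µM each), then 5μM compound for a further 24 h; viability by MTT.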

MDA-MB-231 [9] = test: Inhibition of ALDH1 in human MDA-MB-231 cells at 5 to 20 uM after 8 days by FACS analysis; format: functional, cell-based
Summary of the method: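 ALDH1-positive MDA-MB-231 cells identified with Aldefluor reagent and quantified by flow cytometry.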

MCF7 [10] = test: Inhibition of IGF1 expression in human MCF7 cells at 5 uM by ELISA; format: functional, cell-based
MDA-MB-231 [11] = test: Inhibition of TGFbeta expression in human MDA-MB-231 cells at 5 uM by ELISA; format: functional, cell-based
[12] = target: T1, Signal transducer and activator of transcription 1-alpha/beta (Homo sapiens) (UniProt P42224); test: Inhibition of basal level STAT1 phosphorylation in human MDA-MB-231 cells at 1 uM by ELISA; format: cell-based
T1 sequence (whole entry): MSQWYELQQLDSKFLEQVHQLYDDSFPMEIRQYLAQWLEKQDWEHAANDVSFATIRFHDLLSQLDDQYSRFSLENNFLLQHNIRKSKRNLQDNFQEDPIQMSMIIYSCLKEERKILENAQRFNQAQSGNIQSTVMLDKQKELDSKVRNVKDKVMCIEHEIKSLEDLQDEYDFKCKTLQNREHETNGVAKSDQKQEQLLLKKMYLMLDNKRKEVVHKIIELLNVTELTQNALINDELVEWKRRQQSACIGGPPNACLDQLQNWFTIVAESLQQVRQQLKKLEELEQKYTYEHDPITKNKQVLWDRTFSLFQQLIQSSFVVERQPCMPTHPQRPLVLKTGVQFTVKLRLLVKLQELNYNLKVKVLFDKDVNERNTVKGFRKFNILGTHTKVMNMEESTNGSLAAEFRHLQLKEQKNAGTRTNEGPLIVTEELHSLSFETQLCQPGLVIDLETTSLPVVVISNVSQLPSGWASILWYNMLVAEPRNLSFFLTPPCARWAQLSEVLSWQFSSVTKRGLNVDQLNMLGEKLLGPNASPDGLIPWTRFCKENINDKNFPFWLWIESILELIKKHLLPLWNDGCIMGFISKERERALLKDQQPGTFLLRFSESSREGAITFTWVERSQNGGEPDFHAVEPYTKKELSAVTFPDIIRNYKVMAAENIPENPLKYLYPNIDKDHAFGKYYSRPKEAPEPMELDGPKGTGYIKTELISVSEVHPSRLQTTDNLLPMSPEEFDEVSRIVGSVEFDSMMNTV

MDA-MB-231 [13] = test: Antiinvasion activity in human MDA-MB-231 cells assessed as inhibition of EGF-induced cell invaded to matrigel coated invasion chamber at 1 uM after 24 hrs by Transwell invasion assay; format: functional, cell-based
Summary of the method: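 Transwell matrigel invasion (8 µm pore): cells at 1x10^5 cells/mL in 2% FBS medium in upper chamber; lower chamber medium with 1µM compound and EGF 100ng/ml; 24 h. Invaded cells on filter underside fixed, crystal-violet stained, counted in six random fields at 20×, dye dissolved in 0.1% SDS read at 540nm; triplicate chambers.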

Vero = test: Antiproliferative activity against african green monkey Vero cells after 24 hrs by MTT assay; format: functional, cell-based; settings: Chlorocebus sabaeus
Summary of the method: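 MTT viability: cells seeded at 1×10^4 per well in DMEM with 10% FBS, left to adhere overnight, then serum-starved 4 h. Compounds were given at a range of doses, with 0.1% DMSO vehicle as control. EC50 was taken from dose-response curves spanning 100nM-50µM. Data are mean ± SEM from at least three independent experiments.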

[14] = Safety index, ratio of IC50 for human MCF10A cells to EC50 for human COLO205 cells; format: toxicity, cell-based, COLO 205; settings: MCF10A cells versus COLO205 cells, read-out: Ratio IC50/EC50
Summary of the method: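 Safety index is the IC50 in the normal cells divided by the EC50 in the cancer cells. Both values come from MTT assays: cells in DMEM with 10% FBS, serum-starved 4 h, then exposed to compound across a 100nM-50µM dose range with 0.1% DMSO as vehicle control.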

MCF7 [15] = test: Cell cycle arrest in human […] cells assessed as accumulation at subG1 phase at 5 uM by propidium iodide staining by FACS analysis (reference value: 0.1%); format: functional
MDA-MB-231 [16] = test: Cell cycle arrest in human […] cells assessed as accumulation at subG1 phase at 2.5 uM by propidium iodide staining by FACS analysis (reference value: 0.3%); format: functional
Mus musculus = test: Toxicity in human MCF7 cells xenografted in NIH-3 mouse assessed as changed in body weight at 16 mg/kg, po for 29 days relative to control; format: organism-based; design: dose 16 mg/kg, route oral; settings: in vivo, 696 h

Platelet-derived growth factor receptor alpha (Homo sapiens), sequence (P16234 whole entry): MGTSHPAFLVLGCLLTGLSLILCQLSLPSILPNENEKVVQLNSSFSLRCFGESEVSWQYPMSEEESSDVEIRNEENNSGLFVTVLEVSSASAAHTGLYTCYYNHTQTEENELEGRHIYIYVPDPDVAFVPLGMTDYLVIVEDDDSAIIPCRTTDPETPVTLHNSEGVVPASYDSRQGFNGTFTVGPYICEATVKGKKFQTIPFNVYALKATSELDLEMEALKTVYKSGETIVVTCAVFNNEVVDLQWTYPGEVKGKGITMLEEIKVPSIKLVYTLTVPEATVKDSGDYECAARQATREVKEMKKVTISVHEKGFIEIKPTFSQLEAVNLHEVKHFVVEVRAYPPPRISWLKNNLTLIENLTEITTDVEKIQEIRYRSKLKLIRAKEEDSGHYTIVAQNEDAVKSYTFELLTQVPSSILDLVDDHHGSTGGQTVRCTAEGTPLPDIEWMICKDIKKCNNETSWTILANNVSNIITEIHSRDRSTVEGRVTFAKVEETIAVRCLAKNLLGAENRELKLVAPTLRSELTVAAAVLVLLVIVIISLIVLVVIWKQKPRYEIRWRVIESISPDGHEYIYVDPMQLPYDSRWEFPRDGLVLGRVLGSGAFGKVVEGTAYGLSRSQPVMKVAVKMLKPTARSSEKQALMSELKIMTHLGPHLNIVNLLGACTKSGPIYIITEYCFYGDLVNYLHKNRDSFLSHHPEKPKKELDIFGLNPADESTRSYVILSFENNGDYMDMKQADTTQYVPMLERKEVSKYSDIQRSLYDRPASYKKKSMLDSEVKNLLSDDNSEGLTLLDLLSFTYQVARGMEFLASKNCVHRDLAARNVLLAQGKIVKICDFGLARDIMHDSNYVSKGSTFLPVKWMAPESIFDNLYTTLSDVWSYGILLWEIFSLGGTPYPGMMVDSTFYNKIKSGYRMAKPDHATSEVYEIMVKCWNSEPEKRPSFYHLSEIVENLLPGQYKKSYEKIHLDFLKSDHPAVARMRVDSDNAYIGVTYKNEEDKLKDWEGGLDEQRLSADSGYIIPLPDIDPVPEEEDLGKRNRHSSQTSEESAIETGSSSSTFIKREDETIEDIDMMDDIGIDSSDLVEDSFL

For `CCN(CC)CCO/N=C(\c1ccc(SC)cc1)c1cccc2ccccc12`, the inhibition [1] was “inactive”, the inhibition [2] was “inactive” and the inhibition [3] was “inactive”. For the same compound, the inhibition [4] was “inactive”, the inhibition [5] was “inactive” and the inhibition [6] was “inactive”. For the same compound, the Activity (MDA-MB-231 [7]) was “Active”, the Activity (MCF7 [8]) was “inactive” and the inhibition (MDA-MB-231 [9]) was “Active”. For the same compound, the inhibition (MCF7 [10]) was “inactive”, the inhibition (MDA-MB-231 [11]) was “inactive” and the inhibition [12] was “inactive”. The inhibition (MDA-MB-231 [13]) was “Active”.

In the case of `CCN(CC)CCO/N=C(\c1ccc(SC)cc1)c1cccc2ccccc12.O=C(O)C(=O)O`, the IC50 (Vero) is reported as greater than 25 µM, the selectivity ratio [14] is reported as 4.7 and the Activity (MCF7 [15]) is reported as 0.9%. The Activity (MDA-MB-231 [16]) was 0.99% and the Activity (Mus musculus) was “Non-toxic”.
